Test results taken from ChEMBL document CHEMBL3739259, “Defining Key Structural Determinants for the Pro-osteogenic Activity of Flavonoids” (J Nat Prod, 2015).
Calls of active or inactive are those of the source. The rule behind the calls is not given here.

Columns and labels:
[1] = Cytotoxicity against human MSC assessed as cell viability at 10 uM treated for 3 days measured on day 4 by alamar blue assay (reference value: 97 to 100%); settings: MSC cells, read-out: Activity
[2] = Induction of osteogenic differentiation in human MSC assessed as increase in ALP activity at 10 uM using p-NPP as substrate after 9 days by colorimetric method relative to control; type: functional
Procedure, shortened: (§1)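 ALP read on day 9 in passage-3 bone-marrow hMSCs cultured at high density in Os.D medium. Compound (1, 5 or 10 μM, 0.1% v/v DMSO final) was re-applied on days 0, 3 and 6. Colorimetric p-nitrophenyl phosphate method, normalised to time and cell number (pNP/min/20,000 cells). Expressed as % of untreated control; three independent triplicate experiments; one-way ANOVA versus vehicle.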

[3] = Cytotoxicity against human MSC assessed as cell viability at 1 uM measured on day 1 by alamar blue assay (reference value: 97 to 101%); settings: MSC cells, read-out: Activity
[4] = Decrease in ALP activity in human MSC using p-NPP as substrate at 5 uM after 9 days by colorimetric method relative to control; type: functional; set-up: Activity: scale not given: the % may be the effect or the level left; procedure, shortened: as §1
[5] = Cytotoxicity against human MSC assessed as cell viability at 10 uM measured on day 1 by alamar blue assay (reference value: 97 to 101%); settings: MSC cells, read-out: Activity
[6] = Cytotoxicity against human MSC assessed as cell viability at 5 uM measured on day 1 by alamar blue assay (reference value: 97 to 101%); settings: MSC cells, read-out: Activity
[7] = Cytotoxicity against human MSC assessed as cell viability at 5 uM treated for 3 days measured on day 4 by alamar blue assay (reference value: 97 to 100%); settings: MSC cells, read-out: Activity
[8] = Cytotoxicity against human MSC assessed as cell viability at 10 uM treated for 6 days measured on day 7 by alamar blue assay (reference value: 96 to 101%); settings: MSC cells, read-out: Activity
MSC [9] = assay: (§2) Induction of osteogenic differentiation in human MSC assessed as increase in ALP activity at 5 uM using p-NPP as substrate after 9 days by colorimetric method relative to control; type: functional; procedure, shortened: as §1
[10] = Cytotoxicity against human MSC assessed as cell viability at 5 uM treated for 6 days measured on day 7 by alamar blue assay (reference value: 96 to 101%); settings: MSC cells, read-out: Activity
[11] = Cytotoxicity against human MSC assessed as cell viability at 1 uM treated for 3 days measured on day 4 by alamar blue assay (reference value: 97 to 100%); settings: MSC cells, read-out: Activity
[12] = Cytotoxicity against human MSC assessed as cell viability at 1 uM treated for 6 days measured on day 7 by alamar blue assay (reference value: 96 to 101%); settings: MSC cells, read-out: Activity
MSC [13] = assay: Induction of osteogenic differentiation in human MSC assessed as increase in ALP activity at 1 uM using p-NPP as substrate after 9 days by colorimetric method relative to control; type: functional; procedure, shortened: as §1
[14] = Cytotoxicity against human MSC assessed as cell viability at 1 uM measured on day 1 by alamar blue assay (reference value: […] +/- 1%); settings: MSC cells, read-out: Activity
[15] = Cytotoxicity against human MSC assessed as cell viability at 10 uM after 24 hrs measured on day 1 by alamar blue assay (reference value: […] +/- 1%); settings: MSC cells, read-out: Activity
[16] = Cytotoxicity against human MSC assessed as cell viability at 10 uM treated for 3 days measured on day 4 by alamar blue assay (reference value: 100 +/- 1%); settings: MSC cells, read-out: Activity
[17] = as §2; type: functional; procedure, shortened: as §1
[18] = Cytotoxicity against human MSC assessed as cell viability at 5 uM treated for 3 days measured on day 4 by alamar blue assay (reference value: 100 +/- 1%); settings: MSC cells, read-out: Activity
[19] = Cytotoxicity against human MSC assessed as cell viability at 10 uM treated for 6 days measured on day 7 by alamar blue assay (reference value: 98%); settings: MSC cells, read-out: Activity
[20] = Cytotoxicity against human MSC assessed as decrease in cell number at 1 to 10 uM after 9 days by methylene blue staining based microscopy relative to control; settings: 216 h
Procedure, shortened: (§3)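 Passage-3 bone-marrow hMSCs, high density in Os.D medium, dosed with 1, 5 or 10 μM compound (0.1% v/v DMSO final) on days 0, 3 and 6 with medium changes. Cell number measured on day 9 by methylene blue proliferation assay. Expressed as % of untreated control; three independent triplicate experiments, mean ± SEM, one-way ANOVA versus vehicle.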

[21] = Cytotoxicity against human MSC assessed as cell viability at 1 uM treated for 6 days measured on day 7 by alamar blue assay (reference value: 98%); settings: MSC cells, read-out: Activity
[22] = Cytotoxicity against human MSC assessed as cell viability at 1 uM treated for 3 days measured on day 4 by alamar blue assay (reference value: 100 +/- 1%); settings: MSC cells, read-out: Activity
[23] = Cytotoxicity against human MSC assessed as cell viability at 5 uM after 24 hrs measured on day 1 by alamar blue assay (reference value: […] +/- 1%); settings: MSC cells, read-out: Activity
[24] = Cytotoxicity against human MSC assessed as cell viability at 5 uM treated for 6 days measured on day 7 by alamar blue assay (reference value: 98%); settings: MSC cells, read-out: Activity
[25] = Decrease in ALP activity in human MSC using p-NPP as substrate at 10 uM after 9 days by colorimetric method relative to control; type: functional
Procedure, shortened: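 Passage-3 bone-marrow hMSCs from healthy donors, cultured at high density in osteogenic (Os.D) medium; compound given at days 0, 3 and 6 with media change every 3 days, final 0.1% (v/v) DMSO; vehicle, 50 nM calcitriol and untreated controls. Day-9 ALP by para-nitrophenyl phosphate colorimetry, normalised to time and cell number (methylene blue); % of untreated control, 3 independent triplicate experiments ± SEM.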

MSC [26] = assay: Induction of osteogenic differentiation in human MSC assessed as increase in ALP activity using p-NPP as substrate after 9 days by colorimetric method; type: functional; procedure, shortened: as §1
[27] = Cytotoxicity against human MSC assessed as […] in cell number at 1 to 10 uM after 9 days by methylene blue staining based microscopy relative to control; settings: 216 h; procedure, shortened: as §3

| Structure (SMILES) | viability at 72 h, 10 µM [1] | viability at 1 day, 1 µM [3] | viability at 1 day, 10 µM [5] | viability at 1 day, 5 µM [6] | viability at 72 h, 5 µM [7] | viability at 144 h, 10 µM [8] | Activity (MSC [9]) | viability at 144 h, 5 µM [10] | viability at 72 h, 1 µM [11] | viability at 144 h, 1 µM [12] | Activity (MSC [13]) | Activity [20] | fold change (FC) [25] | fold change (FC) [2] | fold change (FC) [17] | further results |
| --- | --- | --- | --- | --- | --- | --- | --- | --- | --- | --- | --- | --- | --- | --- | --- | --- |
| O=C1C[C@@H](c2ccc(O)c(O)c2)Oc2cc(O)cc(O)c21 [ERIODICTYOL] | 102% | 102% | 99% | 98% | 102% | 101% | inactive | 102% | 103% | 101% | inactive | – | – | – | – | Activity [2]: 111%; Activity [4]: 98% |
| O=C1C[C@@H](c2ccccc2)Oc2cc(O)cc(O)c21 [PINOCEMBRIN] | – | – | – | – | – | – | – | – | – | – | inactive | Non-toxic | – | – | – | viability at 1 day, 1 µM [14]: 109%; viability at 24 h, 10 µM [15]: 111%; Activity [2]: 121%; viability at 72 h, 10 µM [16]: 96%; Activity [17]: 107%; viability at 72 h, 5 µM [18]: 95%; viability at 144 h, 10 µM [19]: 98%; viability at 144 h, 1 µM [21]: 96%; viability at 72 h, 1 µM [22]: 94%; viability at 24 h, 5 µM [23]: 110%; viability at 144 h, 5 µM [24]: 97% |
| O=C(O[C@@H]1Cc2c(O)cc(O)cc2O[C@@H]1c1cc(O)c(O)c(O)c1)c1cc(O)c(O)c(O)c1 [EPIGALOCATECHIN GALLATE] | 89% | 101% | 90% | 98% | 91% | 102% | inactive | 101% | 93% | 101% | inactive | – | 0.75 | – | – | Activity [4]: 84%; fold change (FC) [20]: 0.43 |
| COc1ccc(-c2oc3cc(O)cc(O)c3c(=O)c2O)cc1O [TAMARIXETIN] | 93% | 105% | 102% | 102% | 97% | 93% | – | 96% | 97% | 94% | inactive | Toxic | – | 1.32 | 1.52 | Activity (MSC [26]): Dose-dependent effect |
| COc1ccc([C@@H]2CC(=O)c3c(O)cc(O)cc3O2)cc1O [HESPERETIN] | 103% | 102% | 96% | 95% | 102% | 98% | inactive | 99% | 98% | 97% | inactive | – | – | 1.72 | – | Activity [27]: Toxic |
| O=c1c(O)c(-c2cc(O)c(O)c(O)c2)oc2cc(O)cc(O)c12 [MYRICETIN] | 101% | 100% | 101% | 94% | 97% | 98% | – | 98% | 97% | 97% | inactive | Toxic | 0.62 | – | – | fold change (FC) [4]: 0.74 |
| COc1cc(-c2oc3cc(O)cc(O)c3c(=O)c2O)ccc1O [ISORHAMNETIN] | 91% | 105% | 108% | 107% | 92% | 97% | – | 100% | 93% | 98% | inactive | Toxic | – | 1.32 | 1.52 | – |
| O=c1c(O)c(-c2ccccc2)oc2cc(O)cc(O)c12 [GALANGIN] | 91% | 105% | 104% | 105% | 91% | 97% | – | 97% | 94% | 99% | inactive | – | – | 1.32 | 1.52 | Activity (MSC [26]): Dose-dependent effect |
| O=c1cc(-c2ccc(O)c(O)c2)oc2cc(O)cc(O)c12 [LUTEOLIN] | 94% | 100% | 93% | 96% | 96% | 96% | – | 94% | 99% | 97% | inactive | Toxic | 0.59 | – | – | – |
